Data set [1] is described as follows: Intrinsic clearance in human liver microsomes assessed per mg of protein. Type of data set: ADME, Microsome. In short, it runs like this: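 Stability in human liver microsomes reported as intrinsic clearance, µL/min/mg microsomal protein.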
A general note: Microsomes from liver hold many membrane-bound enzymes, among them those of drug oxidation.

For data set [2], the target named is T1, Extracellular calcium-sensing receptor (Homo sapiens, UniProt P41180).
T1 sequence (P41180 whole entry): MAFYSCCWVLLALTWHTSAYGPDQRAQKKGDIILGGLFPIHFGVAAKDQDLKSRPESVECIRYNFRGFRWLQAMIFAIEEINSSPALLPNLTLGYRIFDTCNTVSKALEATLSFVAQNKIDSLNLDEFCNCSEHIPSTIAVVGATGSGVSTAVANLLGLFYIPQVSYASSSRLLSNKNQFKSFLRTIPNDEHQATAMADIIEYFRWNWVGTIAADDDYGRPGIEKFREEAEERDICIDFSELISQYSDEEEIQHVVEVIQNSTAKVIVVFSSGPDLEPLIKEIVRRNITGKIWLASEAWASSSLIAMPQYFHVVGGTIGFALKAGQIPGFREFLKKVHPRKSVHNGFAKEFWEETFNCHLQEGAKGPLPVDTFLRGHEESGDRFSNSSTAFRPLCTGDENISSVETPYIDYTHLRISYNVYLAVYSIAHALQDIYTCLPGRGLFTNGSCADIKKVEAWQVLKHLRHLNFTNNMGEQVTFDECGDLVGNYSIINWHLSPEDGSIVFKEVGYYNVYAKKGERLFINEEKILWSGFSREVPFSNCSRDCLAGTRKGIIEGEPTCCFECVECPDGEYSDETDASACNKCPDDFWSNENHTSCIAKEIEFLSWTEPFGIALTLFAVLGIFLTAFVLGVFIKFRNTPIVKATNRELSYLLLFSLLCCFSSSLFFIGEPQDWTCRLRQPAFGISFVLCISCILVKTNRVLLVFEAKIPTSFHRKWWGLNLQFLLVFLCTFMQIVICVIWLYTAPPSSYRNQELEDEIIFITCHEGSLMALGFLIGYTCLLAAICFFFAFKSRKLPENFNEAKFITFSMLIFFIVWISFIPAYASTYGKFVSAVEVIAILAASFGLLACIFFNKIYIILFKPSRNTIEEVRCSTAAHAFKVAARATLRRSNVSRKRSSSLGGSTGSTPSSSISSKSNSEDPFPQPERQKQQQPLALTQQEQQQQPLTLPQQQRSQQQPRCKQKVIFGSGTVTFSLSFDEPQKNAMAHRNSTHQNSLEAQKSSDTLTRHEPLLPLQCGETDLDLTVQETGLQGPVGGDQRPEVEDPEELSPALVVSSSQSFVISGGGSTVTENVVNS
The experiment in a line: Negative allosteric modulator activity at human recombinant calcium sensing receptor expressed in HEK cells. It counts as functional, cell-based, HEK293. The gist of the method:
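Human recombinant CaSR expressed in HEK cells; potency from n = 3 determinations.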

The nature of data set [3]: Intrinsic clearance in rat liver microsomes assessed per mg of protein. Type of data set: ADME, Microsome. The gist of the method: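 Rat liver microsomes; stability expressed as intrinsic clearance in µL/min/mg of microsomal protein.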
Data set [4] is described as follows: Lipophilicity, log D of the compound. Type of data set: physicochemical. To be noted: octanol/water.
The nature of data set [5]: Oral bioavailability in Sprague-Dawley rat. Type of data set: ADME, organism-based. The conditions noted are these: in vivo.
Data set [6] is described as follows: Clearance in Sprague-Dawley rat at 1 mg/kg, iv. Type of data set: ADME, organism-based. On the set-up: dose 1 mg/kg, route intravenous. To be noted: in vivo. In short, it runs like this: (§1)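 Intravenous dosing at 1 mg/kg to rats; volume of distribution, plasma clearance (mL/min/kg) and half-life derived from the iv plasma profile.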
Data set [7] can be described thus: Volume of distribution in Sprague-Dawley rat at 1 mg/kg, iv. Type of data set: ADME, organism-based. On the set-up: dose 1 mg/kg, route intravenous. To be noted: in vivo. In short, it runs like this: as §1
Data set [8] in a line: Half life in Sprague-Dawley rat at 1 mg/kg, iv. Type of data set: ADME, organism-based. On the set-up: dose 1 mg/kg, route intravenous. To be noted: in vivo. In short, it runs like this: as §1
The subject of data set [9] is Rattus norvegicus. The experiment in a line: Clearance in Sprague-Dawley rat at 1 mg/kg, iv. To be noted: in vivo.
A further data set deals with hERG (KCNH2) (Homo sapiens, UniProt Q12809). The experiment in a line: Inhibition of human ERG at 10 uM by whole cell voltage clamp technique.
hERG (KCNH2), sequence (Q12809 whole entry): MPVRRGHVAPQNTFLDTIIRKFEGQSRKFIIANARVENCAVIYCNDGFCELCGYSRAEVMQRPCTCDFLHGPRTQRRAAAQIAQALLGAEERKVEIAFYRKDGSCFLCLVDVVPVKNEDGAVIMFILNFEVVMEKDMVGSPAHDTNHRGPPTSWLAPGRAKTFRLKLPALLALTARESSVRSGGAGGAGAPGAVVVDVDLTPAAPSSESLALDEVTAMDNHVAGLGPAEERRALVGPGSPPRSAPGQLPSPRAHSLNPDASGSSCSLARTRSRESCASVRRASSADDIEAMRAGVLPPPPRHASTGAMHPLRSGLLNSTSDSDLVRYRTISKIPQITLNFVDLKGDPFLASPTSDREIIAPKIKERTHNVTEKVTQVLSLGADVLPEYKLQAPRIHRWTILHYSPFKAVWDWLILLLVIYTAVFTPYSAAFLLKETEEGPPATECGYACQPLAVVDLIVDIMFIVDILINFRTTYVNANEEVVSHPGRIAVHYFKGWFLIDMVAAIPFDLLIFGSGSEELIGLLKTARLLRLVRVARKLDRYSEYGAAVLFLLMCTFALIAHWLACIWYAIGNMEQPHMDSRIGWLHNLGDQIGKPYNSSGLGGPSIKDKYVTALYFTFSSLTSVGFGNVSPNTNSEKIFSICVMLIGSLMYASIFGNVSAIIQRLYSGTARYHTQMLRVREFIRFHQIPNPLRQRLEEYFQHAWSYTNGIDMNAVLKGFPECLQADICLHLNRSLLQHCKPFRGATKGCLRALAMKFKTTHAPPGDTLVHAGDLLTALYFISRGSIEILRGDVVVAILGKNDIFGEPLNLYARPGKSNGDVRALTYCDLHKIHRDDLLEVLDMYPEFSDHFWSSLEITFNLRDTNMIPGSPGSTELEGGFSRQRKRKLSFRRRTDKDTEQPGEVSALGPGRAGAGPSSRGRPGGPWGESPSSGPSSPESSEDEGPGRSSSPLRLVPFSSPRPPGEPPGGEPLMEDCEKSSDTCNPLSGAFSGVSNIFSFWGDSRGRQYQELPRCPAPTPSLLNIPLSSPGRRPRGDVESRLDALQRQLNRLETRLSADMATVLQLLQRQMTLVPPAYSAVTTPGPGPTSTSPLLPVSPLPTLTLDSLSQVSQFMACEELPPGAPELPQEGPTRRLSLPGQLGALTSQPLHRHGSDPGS
Data set [10] is described as follows: Oral bioavailability in Sprague-Dawley rat at 10 mg/kg. It counts as ADME, organism-based. The conditions noted are these: in vivo. The gist of the method:
(§2)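 Oral dosing at 10 mg/kg to rats; total plasma Cmax and oral bioavailability determined from plasma exposure, alongside the 1 mg/kg iv leg.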

Data set [11] relates to Rattus norvegicus. The experiment in a line: Increase in PTH (1-84) release response in Sprague-Dawley rat at 10 mg/kg, po by PTH ELISA. It counts as functional, organism-based. On the set-up: dose 10 mg/kg. (An ELISA detects its analyte on a solid surface through an enzyme-linked reagent.)
Data set [12] deals with Rattus norvegicus. The experiment in a line: Toxicity in Sprague-Dawley rat assessed as incidence of adverse effect at 500 mg/kg in 4 day drug toleration study. It counts as organism-based. On the set-up: dose 500 mg/kg. The conditions noted are these: in vivo, 96 h. The gist of the method:
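Rats given 500 mg/kg over a 4 day toleration study, monitored for adverse effects.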

Data set [13] in a line: Inhibition of cytochrome P450. It counts as ADME.
Data set [14] can be described thus: Cmax in Sprague-Dawley rat at 10 mg/kg, po. Type of data set: ADME, organism-based. On the set-up: dose 10 mg/kg, route oral. To be noted: in vivo. In short, it runs like this: as §2
In data set [15] the target is Extracellular calcium-sensing receptor (Homo sapiens) (UniProt P41180). The experiment in a line: Negative allosteric modulator activity at human calcium sensing receptor expressed in HEK cells.

Molecules are shown by their SMILES. Calls of active or inactive are those of the source. The calls are words filed in the database; no cut-off is given here. Where only a bound is given, the exact number is not on record here.

Consider 13 molecules from ChEMBL document CHEMBL1781979, “The discovery of novel calcium sensing receptor negative allosteric modulators” (Bioorg Med Chem Lett, 2009).

Usually microsomal CLint stands for the capacity of the preparation to metabolise the compound, expressed as a volume cleared per time. High values mean rapid turnover, low ones slow turnover. By IC50 is commonly meant the midpoint of a concentration-inhibition curve. Take `CC(C)(Cc1ccc2ccccc2c1)NC[C@@H](O)COc1cccc(Cl)c1C#N`: the microsomal CLint in data set [1] was 157 µL/min/mg; in data set [3], more than 100 µL/min/mg. In addition, in [2], the concentration for half-maximal inhibition (IC50) was 23 nM.
As usually defined, the logD is lipophilicity at a set pH, counting ionised and neutral species. The low end stands for a more hydrophilic compound, the high end for a more lipophilic compound. For the molecule `CC(C)(CC1Cc2ccccc2C1)NC[C@@H](O)COc1cc(C2CC3CC2C2C(C(=O)O)C32)cc(F)c1F` (mixture of isomers), the microsomal CLint in [1] is 19 µL/min/mg; in data set [3], 35 µL/min/mg. Further, in data set [2], the IC50 was 56 nM. Moreover, the log distribution coefficient (logD) in data set [4] is 2.6.
Turning to `CC(C)(CC1Cc2ccccc2C1)NC[C@@H](O)COc1cccc(C2CC3CC2C2C(C(=O)O)C32)c1` (mixture of isomers), the intrinsic metabolic clearance (microsomal CLint) in data set [1] was 15 µL/min/mg; in [3], 50 µL/min/mg. The half-inhibitory concentration (IC50) in data set [2] stood at 900 nM.
A word on the bioavailability: it is the share of a dose that reaches the circulation, judged against a reference dose that is usually intravenous. A high value points to good availability. The clearance is the rate of elimination divided by the concentration. A low value points to inefficient removal. By Vd is commonly meant the apparent volume that relates the amount in the body to the concentration in plasma or blood. In general, half-life refers to how long it takes for the measured level to halve. A higher half-life goes with slow loss. Regarding `CC(C)(CC1Cc2ccccc2C1)NC[C@@H](O)COc1cc(C2CC3CC2C2C(C(=O)O)C32)ccc1C#N` (mixture of isomers), the bioavailability in data set [5] was less than 10%. For the same molecule, the clearance in data set [6] was determined as 70 mL/min/kg. Further, the Vd in data set [7] was determined as 5 L/kg. The same molecule had a half-life in data set [8] of 90 min. Moreover, the intrinsic clearance (microsomal CLint) stood at 17 µL/min/mg in data set [1] and 25 µL/min/mg in [3]. Besides, the half-inhibitory concentration (IC50) in [2] worked out at 6 nM. For the same molecule, in [4], the logD came to 2. The same molecule registered a CL in the data set with Rattus norvegicus [9] of 83 mL/min/kg.
For `Cc1ccc(CC(C)(C)NC[C@@H](O)COc2cccc(C3CC4CC3C3C(C(=O)O)C43)c2)cc1F` (mixture of isomers), the figures for the microsomal CLint in data set [1] and in data set [3] were 23 µL/min/mg and 38 µL/min/mg, respectively. The IC50 in [2] came out at 3500 nM.
For the molecule `Cc1ccc(CC(C)(C)NC[C@@H](O)COc2cc(C3CC4CC3C3C(C(=O)O)C43)ccc2F)cc1F` (mixture of isomers), in [1], the microsomal CLint is 20 µL/min/mg. In addition, the half-maximal inhibitory concentration (IC50) in data set [2] stood at 300 nM.
For the molecule `Cc1ccc(CC(C)(C)NC[C@@H](O)COc2cc(C3CC4CC3C3C(C(=O)O)C43)ccc2C#N)cc1F` (mixture of isomers), the bioavailability in data set [5] is less than 10%. For the same molecule, the clearance in data set [6] came out at 70 mL/min/kg. The molecule further showed a Vd in data set [7] of 5 L/kg. Moreover, the half-life in data set [8] is 90 min. The intrinsic metabolic clearance (microsomal CLint) in data set [1] came to 15 µL/min/mg; in data set [3], 27 µL/min/mg. Also, in data set [2], the half-inhibitory concentration (IC50) turned out to be 23 nM. The molecule further yielded a logD in [4] of 2.3. This molecule returned a CL in the data set with Rattus norvegicus [9] of 83 mL/min/kg.
Regarding `CC(C)(CN1Cc2ccccc2C1=O)NC[C@@H](O)COc1cc(C2CC3CC2C2C(C(=O)O)C32)ccc1C#N` (mixture of isomers), the figures for the microsomal CLint in data set [1] and in data set [3] were 9 µL/min/mg and less than 10 µL/min/mg, respectively. In [2], the IC50 stood at 350 nM.
By inhibition is commonly meant the drop in the measured response relative to a control, in per cent. Low readings indicate little suppression, high ones strong suppression. For orientation: Cmax means the maximum level reached in the sampled fluid or tissue. Regarding `Cc1ccc(CC(C)(C)NC[C@@H](O)CO[C@H](C)c2ccccc2C2CC3CC2C2C(C(=O)O)C32)cc1F` (mixture of isomers), the inhibition at 10 µM on hERG (KCNH2) is less than 10%. Moreover, the microsomal CLint in [1] came to 35 µL/min/mg; in [3], 45 µL/min/mg. This molecule also yielded a bioavailability in data set [10] of more than 60%. Further, the result in the data set on Rattus norvegicus [11] was Active. Further, in data set [2], the IC50 was 25 nM. In addition, the Activity result in the data set on Rattus norvegicus [12] was “Non-toxic”. In data set [13], the “inhibition (INH)” value is on record as “Not Active”. Also, the logD in [4] is 2.4. The molecule further came in with a maximum concentration (Cmax) in [14] of 1000 nM.
In the case of `C[C@@H](OC[C@H](O)CNC(C)(C)Cc1ccc(Cl)cc1F)c1ccccc1C1CC2CC1C1C(C(=O)O)C21` (mixture of isomers), the microsomal CLint amounted to 16 µL/min/mg in [1] and 14 µL/min/mg in data set [3]. Further, the IC50 in data set [2] is 50 nM. The logD in data set [4] was 2.8.
In data set [1], `Cc1ccc(CC(C)(C)NC[C@@H](O)CO[C@H](C)c2ccccc2C2CC3CC2C2C(C(=O)O)C32)cc1Cl` (mixture of isomers) had an intrinsic clearance (microsomal CLint) of 33 µL/min/mg. In addition, the IC50 in data set [2] came to 18 nM. The molecule further yielded a pH-dependent lipophilicity (logD) in data set [4] of 2.6.
Take `C[C@@H](OC[C@H](O)CNC(C)(C)CC1Cc2ccccc2C1)c1ccccc1C1CC2CC1C1C(C(=O)O)C21` (mixture of isomers): the microsomal CLint in data set [1] amounted to 23 µL/min/mg; in [3], 38 µL/min/mg. Besides, the concentration for half-maximal inhibition (IC50) in [2] was 3500 nM.
At hERG (KCNH2), `CC(C)(CC1Cc2ccccc2C1)NC[C@@H](O)COc1cc(CCC(=O)O)cc(F)c1F` [RONACALERET] showed an inhibition at 10 µM of less than 10%. The microsomal CLint in data set [1] was less than 8 µL/min/mg; in data set [3] it was 90 µL/min/mg. Moreover, in [10], the bioavailability stood at 12%. Also, in the data set on Rattus norvegicus [11], the outcome was inactive. In addition, the values for the half-inhibitory concentration (IC50) in data set [2] and in data set [15] were 146 nM and 320 nM, respectively. The logD in data set [4] came to 1.5. In addition, the peak level in data set [14] (Cmax) was 300 nM.
